From PMC11532418 (Scientific Reports, 2024)

Columns and labels:
NIH/3T3 = assay: MTT cytotoxic bioassay on normal cell line; assay type: cell-based; settings: Mus musculus, NIH3T3, 72 h, read-out: IC50 ± SD
Procedure, shortened: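 NIH/3T3 fibroblasts were grown in high-glucose DMEM with 10% FBS and 1% penicillin-streptomycin under humidified 5% CO2. 1.0 × 10^4 cells/well were precultured for 16 h, then exposed for 72 h in fresh medium (reference drug at 1–200 µM). MTT (0.50 mg/ml final) was added for 4 h, and formazan was dissolved in DMSO. A570 − A630 gave % viability. IC50 is mean ± SD of three independent experiments.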

DPP4 enzyme [1] = target: T1, DPP4 enzyme (Homo sapiens, UniProt P27487); assay: biochemical; settings: read-out: % DPP4 Enzyme Inhibition, at 20 µM
DPP4 enzyme [2] = target: T1, DPP4 enzyme; assay: Kinetic study of DPP4 inhibition; assay type: biochemical
Procedure, shortened: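 DPP4 inhibition kinetics with fluorogenic substrate H-Gly-Pro-AMC at different substrate-to-enzyme concentration ratios, test compound at four concentrations (0.5, 5, 25 and 50 µM). Double-reciprocal plots of 1/velocity vs 1/[substrate] fitted by weighted least squares, assuming velocity variance is a constant percentage of v. Lineweaver–Burk slopes were replotted against inhibitor concentration, and Ki was taken as the negative X-axis intercept.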

T1 sequence (P27487 whole entry): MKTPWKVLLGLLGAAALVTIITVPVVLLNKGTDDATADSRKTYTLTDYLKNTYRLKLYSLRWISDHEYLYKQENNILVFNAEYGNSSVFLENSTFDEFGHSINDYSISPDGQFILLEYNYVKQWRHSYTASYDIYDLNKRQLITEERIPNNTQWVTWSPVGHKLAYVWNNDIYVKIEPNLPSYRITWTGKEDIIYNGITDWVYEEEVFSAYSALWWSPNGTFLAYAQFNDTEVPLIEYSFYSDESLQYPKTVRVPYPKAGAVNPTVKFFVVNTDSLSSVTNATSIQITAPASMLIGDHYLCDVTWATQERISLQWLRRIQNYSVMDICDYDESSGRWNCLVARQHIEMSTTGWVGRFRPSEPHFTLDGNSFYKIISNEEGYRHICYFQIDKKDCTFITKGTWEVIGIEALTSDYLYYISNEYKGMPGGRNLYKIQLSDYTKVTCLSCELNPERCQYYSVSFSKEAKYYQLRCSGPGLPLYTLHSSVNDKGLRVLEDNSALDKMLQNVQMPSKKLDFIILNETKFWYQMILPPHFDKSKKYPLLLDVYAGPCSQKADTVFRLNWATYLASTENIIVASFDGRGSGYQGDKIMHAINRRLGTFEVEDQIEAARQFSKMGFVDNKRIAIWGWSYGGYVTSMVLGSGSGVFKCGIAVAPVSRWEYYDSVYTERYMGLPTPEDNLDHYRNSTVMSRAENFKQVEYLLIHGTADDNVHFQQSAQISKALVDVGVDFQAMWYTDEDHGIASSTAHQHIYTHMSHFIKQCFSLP

Row | SMILES | IC50 (NIH/3T3) [µM] | other results
1 | Cn1c(=O)cc(N2CCC(N)CC2)n(Cc2nc3ccccc3c(=O)n2-c2ccccc2)c1=O [9a, 6-(4-Aminopiperidin-1-yl)-3-methyl-1-((4-oxo-3-phenyl-3,4-dihydroquinazolin-2-yl)methyl)pyrimidine-2,4(1 H,3 H)-dione] | 88.1 ± 3.22 | 
2 | Cn1c(=O)cc(N2CCC(N)CC2)n(Cc2nc3ccccc3c(=O)n2-c2ccc(F)cc2)c1=O [9b, 6-(4-Aminopiperidin-1-yl)-1-((3-(4-fluorophenyl)-4-oxo-3,4-dihydroquinazolin-2-yl)methyl)-3-methylpyrimidine-2,4(1 H,3 H)-dione] | 62.9 ± 1.98 | 
3 | Cn1c(=O)cc(N2CCC(N)CC2)n(Cc2nc3ccccc3c(=O)n2-c2ccc(Cl)cc2)c1=O [9c, 6-(4-Aminopiperidin-1-yl)-1-((3-(4-chlorophenyl)-4-oxo-3,4-dihydroquinazolin-2-yl)methyl)-3-methylpyrimidine-2,4(1 H,3 H)-dione] | 72.2 ± 3.91 | inhibition at 20 µM (DPP4 enzyme [1]): > 50%
4 | Cc1ccc(-n2c(Cn3c(N4CCC(N)CC4)cc(=O)n(C)c3=O)nc3ccccc3c2=O)cc1 [9d, 6-(4-Aminopiperidin-1-yl)-3-methyl-1-((4-oxo-3-(p-tolyl)-3,4-dihydroquinazolin-2-yl)methyl)pyrimidine-2,4(1 H,3 H)-dione] | 39.3 ± 1.05 | 
5 | Cn1c(=O)cc(N2CCC(N)CC2)n(Cc2nc3ccccc3c(=O)n2-c2cccc(C(F)(F)F)c2)c1=O [9e, 6-(4-Aminopiperidin-1-yl)-3-methyl-1-((4-oxo-3-(3-(trifluoromethyl)phenyl)-3,4-dihydroquinazolin-2-yl)methyl)pyrimidine-2,4(1 H,3 H)-dione] | 81.5 ± 5.94 | 
6 | Cn1c(=O)cc(N2CCC(N)CC2)n(Cc2nc3ccccc3c(=O)n2-c2ccc(F)c(Cl)c2)c1=O [9f, 6-(4-Aminopiperidin-1-yl)-1-((3-(3-chloro-4-fluorophenyl)-4-oxo-3,4-dihydroquinazolin-2-yl)methyl)-3-methylpyrimidine-2,4(1 H,3 H)-dione] | 43.4 ± 1.02 | 
7 | Cn1c(=O)cc(N2CCC(N)CC2)n(Cc2nc3ccc(Br)cc3c(=O)n2-c2ccccc2)c1=O [9g, 6-(4-Aminopiperidin-1-yl)-1-((6-bromo-4-oxo-3-phenyl-3,4-dihydroquinazolin-2-yl)methyl)-3-methylpyrimidine-2,4(1 H,3 H)-dione] | 102 ± 4.05 | 
8 | Cn1c(=O)cc(N2CCC(N)CC2)n(Cc2nc3ccc(Br)cc3c(=O)n2-c2ccc(F)cc2)c1=O [9h, 6-(4-Aminopiperidin-1-yl)-1-((6-bromo-3-(4-fluorophenyl)-4-oxo-3,4-dihydroquinazolin-2-yl)methyl)-3-methylpyrimidine-2,4(1 H,3 H)-dione] | 89.7 ± 3.76 | 
9 | Cn1c(=O)cc(N2CCC(N)CC2)n(Cc2nc3ccc(Br)cc3c(=O)n2-c2ccc(Cl)cc2)c1=O [9i, 6-(4-Aminopiperidin-1-yl)-1-((6-bromo-3-(4-chlorophenyl)-4-oxo-3,4-dihydroquinazolin-2-yl)methyl)-3-methylpyrimidine-2,4(1 H,3 H)-dione] | 76.9 ± 2.58 | Ki (DPP4 enzyme [2]): 12 µM; type of inhibition (DPP4 enzyme [2]; Lineweaver-Burk plot): competitive
10 | Cn1c(=O)cc(N2CCC(N)CC2)n(Cc2nc3ccc(Br)cc3c(=O)n2-c2ccc(Br)cc2)c1=O [9j, 6-(4-Aminopiperidin-1-yl)-1-((6-bromo-3-(4-bromophenyl)-4-oxo-3,4-dihydroquinazolin-2-yl)methyl)-3-methylpyrimidine-2,4(1 H,3 H)-dione] | 91 ± 1.98 | inhibition at 20 µM (DPP4 enzyme [1]): > 50%
11 | Cn1c(=O)cc(N2CCC(N)CC2)n(Cc2nc3ccc(Br)cc3c(=O)n2-c2cccc(F)c2)c1=O [9k, 6-(4-Aminopiperidin-1-yl)-1-((6-bromo-3-(3-fluorophenyl)-4-oxo-3,4-dihydroquinazolin-2-yl)methyl)-3-methylpyrimidine-2,4(1 H,3 H)-dione] | 68.4 ± 3.01 | 
12 | Cn1c(=O)cc(N2CCC(N)CC2)n(Cc2nc3ccc(Br)cc3c(=O)n2-c2cccc(Br)c2)c1=O [9l, 6-(4-Aminopiperidin-1-yl)-1-((6-bromo-3-(3-bromophenyl)-4-oxo-3,4-dihydroquinazolin-2-yl)methyl)-3-methylpyrimidine-2,4(1 H,3 H)-dione] | 78.1 ± 2.95 | 
13 | N[C@@H](CC(=O)N1CCn2c(nnc2C(F)(F)F)C1)Cc1cc(F)c(F)cc1F [Sitagliptin, reference compound] | 111 ± 5.85 | 
